According to paper PMC6880868 (Cancer cell, 2019):

Experiments:
STAT5B = STAT5B (Homo sapiens, UniProt P51692); test: Bio-Layer Interferometry binding, STAT5B
How it was run: (§1)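 Purified recombinant human STAT proteins were biotinylated, then direct binding of the test compound was measured by Bio-Layer Interferometry to give Kd.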

SUP-M2 tumor = test: SUP-M2 xenograft efficacy; format: in vivo, mice
How it was run: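 NOD/SCID female mice were injected subcutaneously in 5 mg/ml Matrigel with MOLM-16 (3 × 10^6), SU-DHL-1 (1 × 10^7) or SUP-M2 (1 × 10^7) cells. At about 150 mm3, mice were size-matched and randomised. Test compound or vehicle (10% PEG400 + 90% PBS) was given on the indicated schedules. Tumours were measured 2–3 times weekly, with volume = length×width²/2. TGI was calculated from group medians.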

[1] = Toxicity in immune competent mice; format: in vivo, CD-1 female mice
How it was run: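 Female CD-1 mice were given test compound i.v. at 50 or 100 mg/kg, or vehicle (10% PEG400 + 90% PBS), three times weekly for three weeks. Body weight was recorded 2–3 times per week. At the end, blood and major organs were taken for haematology, serum chemistry, organ coefficients and histology.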

[2] = test system: ~5500 proteins quantified in each cell line; test: Multiplexed quantitative proteomics in cell lines; format: cell-based, human; details: 10 μM, 2.5 hr, three cell lines, p≤0.05
How it was run: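 Cells were exposed to test compound, then analysed by multiplexed quantitative proteomics. Significance was assessed by Student's t-test.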

[3] = test system: MOLM-16 and SU-DHL-1 cell lines; test: Cell cycle analysis by flow cytometry; format: cell-based, human; details: 1 μM, 48 hr
How it was run: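 After treatment, cells were washed twice in cold PBS and fixed overnight in 50% ethanol. They were stained 1 hr at 4°C with PI (50 μg/ml) plus DNase-free RNase A (0.2 μg/ml), then analysed by flow cytometry.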

MOLM-16 cells = test: RNA-seq analysis, MOLM-16; format: cell-based, human
[4] = test system: transcriptional activity of STAT3; test: STAT3-luciferase reporter assay; format: cell-based, human; details: Homo sapiens, MOLM16, 24 h, read-out: IC50, transcriptional activity of STAT3
[5] = test system: DNA binding activities of STAT1, STAT5A or STAT5B; test: STAT1, STAT5A, STAT5B DNA binding activity assay; format: cell-based, human; details: MOLM-16
How it was run: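 Nuclear extraction: cells were swelled 15 min on ice in hypotonic HEPES pH 7.9/10 mM KCl buffer with DTT and phosphatase/protease inhibitors. NP-40 was added (0.5% final), and nuclei were extracted 15 min at 4°C in 0.4 M NaCl HEPES buffer, then cleared at 5,000 × g. ELISA: 5 μg extract was bound 1 hr at room temperature in TransAM STAT ELISA wells. Wells then received STAT antibody (1:1000, 1 hr), HRP secondary (1 hr) and colour development.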

[6] = test system: c-Myc; STAT3 Y705 phosphorylation; test: Immunoblotting of c-Myc and pSTAT3; format: cell-based, human; details: 0.5 μM, 24 hr
How it was run: (§2)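 Treated cells were lysed in cell lysis buffer, resolved by SDS-PAGE, transferred to PVDF and probed by immunoblotting.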

[7] = test system: IKZF1, IKZF3, CK1α, GSPT1; test: Immunoblotting of CRBN neo-substrates; format: cell-based, human; details: 24 hr; SD-36 0.5 μM, lenalidomide 1 μM
STAT5A = STAT5A (Homo sapiens, UniProt P42229); test: Bio-Layer Interferometry binding, STAT5A
Sequence of STAT5A (P42229 136-705): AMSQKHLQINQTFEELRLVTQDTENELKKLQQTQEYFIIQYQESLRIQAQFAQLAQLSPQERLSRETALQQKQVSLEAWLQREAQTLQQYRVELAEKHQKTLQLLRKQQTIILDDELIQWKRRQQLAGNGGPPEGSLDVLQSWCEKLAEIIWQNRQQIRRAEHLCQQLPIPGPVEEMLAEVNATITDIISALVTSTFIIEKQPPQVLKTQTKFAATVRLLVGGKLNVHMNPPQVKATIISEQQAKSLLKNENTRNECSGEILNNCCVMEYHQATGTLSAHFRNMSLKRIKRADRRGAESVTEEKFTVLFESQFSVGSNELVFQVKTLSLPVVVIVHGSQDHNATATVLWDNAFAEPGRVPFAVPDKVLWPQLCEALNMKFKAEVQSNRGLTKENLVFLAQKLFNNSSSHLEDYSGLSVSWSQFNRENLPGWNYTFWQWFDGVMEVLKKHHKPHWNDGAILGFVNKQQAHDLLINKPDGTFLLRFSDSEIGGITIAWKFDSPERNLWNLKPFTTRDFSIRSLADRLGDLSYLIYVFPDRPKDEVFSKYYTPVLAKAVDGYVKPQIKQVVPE
How it was run: as §1

STAT3 = STAT3 (Homo sapiens, UniProt P40763); test: Fluorescence polarization; format: binding
Sequence of STAT3 (P40763 127-688): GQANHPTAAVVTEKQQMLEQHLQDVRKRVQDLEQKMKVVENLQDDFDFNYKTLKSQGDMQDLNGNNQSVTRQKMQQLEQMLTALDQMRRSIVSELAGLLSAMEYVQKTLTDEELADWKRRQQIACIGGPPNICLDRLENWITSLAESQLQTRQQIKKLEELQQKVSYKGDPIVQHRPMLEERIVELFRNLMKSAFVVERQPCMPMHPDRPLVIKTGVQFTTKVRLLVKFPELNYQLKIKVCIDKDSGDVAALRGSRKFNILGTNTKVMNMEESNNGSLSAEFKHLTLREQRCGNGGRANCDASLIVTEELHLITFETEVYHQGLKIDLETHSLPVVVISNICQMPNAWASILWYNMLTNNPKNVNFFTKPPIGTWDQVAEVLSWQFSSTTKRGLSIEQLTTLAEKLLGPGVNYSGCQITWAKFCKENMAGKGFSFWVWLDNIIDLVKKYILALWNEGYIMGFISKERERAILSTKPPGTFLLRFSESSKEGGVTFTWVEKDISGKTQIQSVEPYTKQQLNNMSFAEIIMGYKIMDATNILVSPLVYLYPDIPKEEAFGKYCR
How it was run: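 Competitive fluorescence polarisation assay. Recombinant STAT3 (25 nM) was premixed 5 min with 2.5 nM 5-FAM-labelled STAT3 SH2-domain ligand. The mix was added to serially diluted test compound and read after 1 hr at room temperature. Buffer: 50 mM NaCl, 10 mM HEPES pH 7.5, 1 mM EDTA, 0.01% Triton X-100, 2 mM DTT. IC50 came from nonlinear regression and was converted to Ki.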

[8] = test system: SU-DHL-1 and SUP-M2 cells; test: Annexin V apoptosis assay; format: cell-based, human; details: 48 hr
How it was run: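 Cells collected at the end of treatment, washed in cold PBS, stained with an Annexin V-FLUOS kit per the maker's protocol, and analysed by flow cytometry.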

[9] = Body weight and signs of toxicity in efficacy experiments; format: in vivo, mice; details: all efficacy experiments
How it was run: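 Animal weights and signs of toxicity were recorded 2–3 times per week in NOD/SCID female mice with subcutaneous xenografts. Mice received test compound or vehicle (10% PEG400 + 90% PBS) on the indicated schedules.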

STAT4 = STAT4 (Homo sapiens, UniProt Q14765); test: Bio-Layer Interferometry binding, STAT4
Sequence of STAT4 (Q14765 133-705): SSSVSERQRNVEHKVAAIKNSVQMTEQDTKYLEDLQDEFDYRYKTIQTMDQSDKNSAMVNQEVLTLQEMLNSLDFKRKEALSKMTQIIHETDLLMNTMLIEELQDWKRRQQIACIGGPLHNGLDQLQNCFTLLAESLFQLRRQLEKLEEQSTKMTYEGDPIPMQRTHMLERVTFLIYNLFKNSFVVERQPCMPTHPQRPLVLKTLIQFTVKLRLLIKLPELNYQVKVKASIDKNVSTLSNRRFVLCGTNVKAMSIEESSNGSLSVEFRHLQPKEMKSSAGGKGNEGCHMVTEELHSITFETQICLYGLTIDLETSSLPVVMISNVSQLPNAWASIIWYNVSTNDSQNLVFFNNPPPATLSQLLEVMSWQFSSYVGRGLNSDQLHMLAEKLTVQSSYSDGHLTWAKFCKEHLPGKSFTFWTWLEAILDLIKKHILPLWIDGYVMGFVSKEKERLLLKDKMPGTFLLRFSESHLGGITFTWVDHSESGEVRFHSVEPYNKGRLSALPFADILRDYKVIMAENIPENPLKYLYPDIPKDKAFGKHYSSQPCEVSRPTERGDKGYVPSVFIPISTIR
How it was run: as §1

[10] = test system: STAT1, STAT4 and other STATs; test: Degradation of other STAT proteins in cells; format: cell-based, human
How it was run: as §2

[11] = test system: transcriptional activities of STAT1 or STAT5A/B; test: STAT1 and STAT5 dependent reporter cell lines; format: cell-based; details: STAT-dependent reporter cell lines
How it was run: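 Reporter cells (1000–2000) were seeded in duplicate plates, one for luciferase and one for CellTiter-Glo viability. Test compound was added 4–6 hr later, and cells were cultured 24 or 48 hr. Firefly and Renilla luciferase were read, and signals were normalised to cell number from the viability plate.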

[12] = i.v. 50 and 100 mg/kg, three times a week for three weeks

Sequence of STAT5B (P51692 138-710): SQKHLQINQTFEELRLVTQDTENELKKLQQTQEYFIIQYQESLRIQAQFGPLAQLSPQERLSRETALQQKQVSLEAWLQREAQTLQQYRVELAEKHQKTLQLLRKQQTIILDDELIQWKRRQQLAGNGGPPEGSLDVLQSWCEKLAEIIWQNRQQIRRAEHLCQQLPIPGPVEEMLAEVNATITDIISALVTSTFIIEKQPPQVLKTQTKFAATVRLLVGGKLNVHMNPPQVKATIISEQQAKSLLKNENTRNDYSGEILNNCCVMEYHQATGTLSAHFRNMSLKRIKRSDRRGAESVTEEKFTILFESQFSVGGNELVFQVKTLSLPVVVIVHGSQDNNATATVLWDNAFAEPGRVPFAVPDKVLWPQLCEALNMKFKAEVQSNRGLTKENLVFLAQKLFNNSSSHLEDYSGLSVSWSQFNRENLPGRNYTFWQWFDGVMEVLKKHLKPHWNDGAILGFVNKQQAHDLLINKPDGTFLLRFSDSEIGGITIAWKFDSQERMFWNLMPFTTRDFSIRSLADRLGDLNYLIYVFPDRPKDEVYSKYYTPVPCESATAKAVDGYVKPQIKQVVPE

NC(=O)CC[C@H](NC(=O)[C@@H]1CC[C@@H]2CCN(C(=O)CCCCCC#Cc3cccc4c3CN(C3CCC(=O)NC3=O)C4=O)C[C@H](NC(=O)c3cc4cc(C(F)(F)P(=O)(O)O)ccc4[nH]3)C(=O)N21)C(=O)NC(c1ccccc1)c1ccccc1 (stereo partly drawn) [SD-36, ((2-(((5S,8S,10aR)-8-(((S)-5-amino-1-(benzhydrylamino)-1,5-dioxopentan-2-yl)carbamoyl)-3-(8-(2-(2,6-dioxopiperidin-3-yl)-1-oxoisoindolin-4-yl)oct-7-ynoyl)-6-oxodecahydropyrrolo[1,2-a][1,5]diazocin-5-yl)carbamoyl)-1H-indol-5-yl)difluoromethyl)phosphonic acid]
Kd (STAT5B): > 10000 nM
tumor growth (SUP-M2 tumor; 50 mg/kg three times per week): completely inhibited tumor growth
tumor response (SUP-M2 tumor; 100 mg/kg three times per week, tumor free until day 30): Complete tumor regression
tumors with complete tumor regression (SUP-M2 tumor; 100 mg/kg twice a week for 3 weeks, day 29): 5 out of 7
numbers of neutrophils and platelets ([1]; 100 mg/kg, three times a week for three weeks): slightly increased
creatinine, blood urea nitrogen, calcium, albumin and total blood protein ([1]; data not shown): no significant effect
counts of red or white blood cells, lymphocytes, monocytes or eosinophils [1, 12]: no significant changes
systemic toxicity by body weight, organ coefficient and hematology [1, 12]: no obvious systemic toxicity
histology of mouse tissues ([1]; mouse, in vivo): no significant effects
body weight ([1]; reversible one week after withdrawal): moderate body weight gain
proteome-wide selectivity [2]: STAT3 was the only protein whose level was significantly decreased by ≥2-fold
cell cycle effect [3]: profound G1 arrest
genes down-regulated by ≥2-fold (p≤0.05) (MOLM-16 cells; MOLM-16, 1 μM, 8 hr): 125 genes
genes up-regulated by ≥2-fold (p≤0.05) (MOLM-16 cells; MOLM-16, 1 μM, 8 hr): 34 genes
genes down-regulated ≥2-fold (p≤0.05) (MOLM-16 cells; MOLM-16, 24 hr): 301 genes
genes up- or down-regulated ≥2-fold (p≤0.05), total (MOLM-16 cells; MOLM-16, 24 hr): 348 genes
genes up-regulated ≥2-fold (p≤0.05) (MOLM-16 cells; MOLM-16, 24 hr): 47 genes
IC50 [4]: 10 nM
DNA binding activities of STAT1, STAT5A or STAT5B [5]: no significant effect
expression of c-Myc [6]: reduced
levels of IKZF1, IKZF3 and CK1α [7]: very modest effect
protein levels of GSPT1 [7]: not affected
Kd (STAT5A): ~5000 nM
Ki (STAT3): 11 nM
apoptosis [8]: strong apoptotic cell death
weight loss or other signs of toxicity [9]: no significant weight loss
Kd (STAT4): 1000 to 2000 nM
effect on other STATs ([10]; MOLM-16 and SU-DHL-1 cells): without effect on other STATs
degradation of STAT1, STAT4 and other STATs ([10]; human PBMCs, 24 hr): failed to degrade
transcriptional activities of STAT1 or STAT5A/B [11]: minimal effect
